In brackets after ≈: the same amount, converted by molar mass. Several values for one entry are separate records, joined by “and”; a condition that tells them apart may be missing. Equal entries are not always repeated. Activity calls are given as the source filed them. The rule behind the calls is not given here.
Assays:
[1] = tested on: Plasmodium falciparum; test: Antiplasmodial activity against asexual Plasmodium falciparum 3D7 infected in human […] cells assessed as reduction in parasite growth measured for 72 hrs by LDH assay; format: functional, organism-based; settings: 3D7, 72 h
[2] = tested on: HepG2; test: Cytotoxicity against human HepG2 cells assessed as inhibition of cell growth incubated for 48 hrs by celltiterglo assay; format: toxicity, cell-based; settings: hepg2, 48 h
[3] = Aqueous solubility in PBS buffer at pH 7.4; format: physicochemical
[4] = Metabolic stability in human liver microsome assessed as intrinsic clearance; format: ADME; settings: microsomes
[5] = Metabolic stability in mouse liver microsome assessed as intrinsic clearance; format: ADME; settings: microsomes
[6] = Metabolic stability in rat hepatocyte […] assessed as intrinsic clearance measured per 10^6 cells; format: ADME, cell-based; settings: hepatocytes
[7] = Lipophilicity, logD of compound at pH 7.4 by shake-flask method; format: physicochemical; settings: buffer
[8] = Permeability across basolateral to apical side in human Caco-2 cells; format: ADME, cell-based
[9] = Permeability across apical to basolateral side in human Caco-2 cells; format: ADME, cell-based
[10] = tested on: Plasmodium falciparum; test: Antimalarial activity against Plasmodium falciparum NF54 infected assessed as inhibition of male gamete formation incubated for 48 hrs by automated bright field microscopic analysis; format: functional, organism-based; settings: NF54, 48 h
[11] = tested on: Plasmodium falciparum; test: Antimalarial activity against Plasmodium falciparum NF54 infected assessed as inhibition of female gamete formation incubated for 48 hrs by automated bright field microscopic analysis; format: functional, organism-based; settings: NF54, 48 h
[12] = tested on: Plasmodium falciparum; test: Antiplasmodial activity against Plasmodium flaciparum NF54 stage V gametocytes infected in Anopheles stephensi with parasite infected blood meal assessed as reduction in oocyst count at 100 nM measured 7 days post blood infection by light microscopic analysis relative to control; format: functional; design: scale not given: the % may be the effect or the level left; settings: time 7 day
In short: (§1)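 Stage V gametocytes of P. falciparum NF54 were treated with compound and fed to Anopheles stephensi in a standard membrane feeding assay. Midguts were dissected 7 days after the blood meal and oocysts counted. Results were given as average oocyst intensity ± SEM, with a t test against vehicle.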

[13] = tested on: Plasmodium falciparum; test: Antiplasmodial activity against Plasmodium flaciparum NF54 stage V gametocytes infected in Anopheles stephensi with parasite infected blood meal assessed as reduction in oocyst count at 500 nM measured 7 days post blood infection by light microscopic analysis relative to control; format: functional; design: scale not given: the % may be the effect or the level left; settings: time 7 day; in short: as §1
[14] = tested on: Plasmodium berghei; test: Antimalarial activity against Plasmodium berghei ANKA infected in female BALB/c mouse assessed as parasitemia at 50 mg/kg, po measured for 2 to 72 hrs post infection by Giemsa staining based light microscopy; format: functional; settings: time 2-72 hrs
[15] = tested on: Plasmodium berghei; test: Antimalarial activity against Plasmodium berghei ANKA infected in female BALB/c mouse assessed as reduction in parasitemia at 50 mg/kg, po measured for 2 to 72 hrs post infection by Giemsa staining based light microscopy; format: functional; design: scale not given: the % may be the effect or the level left; settings: time 2-72 hrs
[16] = Tmax in CD-1 mouse at 20 mg/kg, po; format: ADME, organism-based; settings: in vivo
[17] = Cmax in CD-1 mouse at 20 mg/kg, po; format: ADME, organism-based; settings: in vivo
[18] = AUC (0 to last) in CD-1 mouse at 20 mg/kg, po; format: ADME, organism-based; settings: in vivo
[19] = Half life in CD-1 mouse at 20 mg/kg, po; format: ADME, organism-based; settings: in vivo
[20] = Clearance in CD-1 mouse at 20 mg/kg, po; format: ADME, organism-based; settings: in vivo
[21] = tested on: Plasmodium berghei; test: Antimalarial activity against Plasmodium berghei ANKA infected in female BALB/c mouse assessed as parasitemia at 30 mg/kg, po measured for 2 to 72 hrs post infection by Giemsa staining based light microscopy; format: functional; settings: time 2-72 hrs
[22] = tested on: Plasmodium berghei; test: Antimalarial activity against Plasmodium berghei ANKA infected in female BALB/c mouse assessed as reduction in parasitemia at 30 mg/kg, po measured for 2 to 72 hrs post infection by Giemsa staining based light microscopy; format: functional; design: scale not given: the % may be the effect or the level left; settings: time 2-72 hrs
[23] = molecular target: T1, P-type sodium-transporting ATPase4 (Plasmodium falciparum (isolate 3D7), UniProt A0A143ZZK9); test: Inhibition of Plasmodium falciparum 3D7 ATP4
T1 sequence (A0A143ZZK9 whole entry): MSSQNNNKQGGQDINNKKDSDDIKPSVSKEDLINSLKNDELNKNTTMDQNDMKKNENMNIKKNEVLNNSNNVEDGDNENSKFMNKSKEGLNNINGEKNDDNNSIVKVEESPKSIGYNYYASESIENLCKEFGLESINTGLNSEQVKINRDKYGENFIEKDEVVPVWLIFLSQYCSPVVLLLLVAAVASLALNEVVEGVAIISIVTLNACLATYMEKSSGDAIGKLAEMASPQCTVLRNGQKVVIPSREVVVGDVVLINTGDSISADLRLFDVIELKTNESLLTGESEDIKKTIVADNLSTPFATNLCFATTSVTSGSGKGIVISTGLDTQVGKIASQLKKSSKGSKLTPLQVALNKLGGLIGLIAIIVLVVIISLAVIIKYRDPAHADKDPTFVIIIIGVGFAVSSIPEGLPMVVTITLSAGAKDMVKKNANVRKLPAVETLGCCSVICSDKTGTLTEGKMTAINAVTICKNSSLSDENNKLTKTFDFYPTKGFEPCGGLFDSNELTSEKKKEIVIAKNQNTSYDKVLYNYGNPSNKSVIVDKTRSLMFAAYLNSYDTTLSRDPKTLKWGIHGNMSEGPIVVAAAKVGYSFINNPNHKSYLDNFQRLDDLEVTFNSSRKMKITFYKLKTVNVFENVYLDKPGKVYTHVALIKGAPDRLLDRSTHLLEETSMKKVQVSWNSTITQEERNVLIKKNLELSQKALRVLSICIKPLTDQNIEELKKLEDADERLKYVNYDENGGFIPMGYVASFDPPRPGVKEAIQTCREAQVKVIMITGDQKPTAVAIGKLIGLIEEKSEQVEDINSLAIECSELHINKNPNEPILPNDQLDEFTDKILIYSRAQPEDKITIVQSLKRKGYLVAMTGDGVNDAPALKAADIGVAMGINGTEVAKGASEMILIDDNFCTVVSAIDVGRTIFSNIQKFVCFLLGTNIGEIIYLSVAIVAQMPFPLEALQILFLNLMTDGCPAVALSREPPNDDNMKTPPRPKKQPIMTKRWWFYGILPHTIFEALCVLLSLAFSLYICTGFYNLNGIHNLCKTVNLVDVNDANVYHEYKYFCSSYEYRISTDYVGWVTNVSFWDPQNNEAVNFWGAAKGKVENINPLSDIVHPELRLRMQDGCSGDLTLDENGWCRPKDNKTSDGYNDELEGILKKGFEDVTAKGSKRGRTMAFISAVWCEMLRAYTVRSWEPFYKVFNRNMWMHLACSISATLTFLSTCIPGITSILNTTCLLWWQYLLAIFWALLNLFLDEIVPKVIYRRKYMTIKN

[24] = Inhibition of Plasmodium falciparum Dd2 ATP4 G358S mutant assessed as reduction in Na+-ATPase activity incubated for 10 mins in presence of ATP
In short: (§2)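 Membranes were prepared from Dd2-Polδ parasites (wild-type PfATP4) or Dd2-Polδ-PfATP4G358S parasites. ATPase activity was read as Pi production, with 1 mM Na2ATP, at high [Na+] (152 mM) and low [Na+] (2 mM). PfATP4-associated activity is the high-Na+ minus low-Na+ Pi, expressed as % of the high-Na+ control, over a concentration range. Data are means ± SEM of 2–5 independent membrane preparations.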

[25] = Inhibition of Plasmodium falciparum Dd2 ATP4 assessed as reduction in Na+-ATPase activity incubated for 10 mins in presence of ATP; in short: as §2
[26] = molecular target: T2, P-type sodium-transporting ATPase4 (Plasmodium falciparum (isolate 3D7)) (UniProt A0A143ZZK9); test: Inhibition of Plasmodium falciparum 3D7 ATP4 assessed as reduction in Na+-ATPase activity at 2 uM incubated for 10 mins under high [Na+] condition in absence of KAE609
T2 sequence (whole entry): T1 sequence (A0A143ZZK9 whole entry)

[27] = tested on: Plasmodium falciparum; test: Antiplasmodial activity against Plasmodium falciparum 3D7 infected in human […] cells incubated for 72 hrs; format: functional, organism-based; settings: 3D7, 72 h
[28] = tested on: Plasmodium falciparum; test: Antiplasmodial activity against W454-resistant population 1 Plasmodium falciparum 3D7 harboring Plasmodium falciparum ATP4 L928F mutant by LDH assay; format: functional, organism-based
[29] = tested on: Plasmodium falciparum; test: Antiplasmodial activity against W454-resistant population 2 Plasmodium falciparum 3D7 harboring Plasmodium falciparum ATP4 L928F mutant by LDH assay; format: functional, organism-based
[30] = tested on: Plasmodium falciparum; test: Antiplasmodial activity against W454-resistant population 3 Plasmodium falciparum 3D7 harboring Plasmodium falciparum ATP4 L928F mutant by LDH assay; format: functional, organism-based
[31] = tested on: Plasmodium falciparum; test: Antiplasmodial activity against multidrug-resistant Plasmodium falciparum Dd2 harboring plasmodium falciparum ATP4 I398F/P990R/D1247Y mutant by SYBR green staining based analysis; format: functional, organism-based
[32] = tested on: Plasmodium falciparum; test: Antiplasmodial activity against multidrug-resistant Plasmodium falciparum Dd2 harboring plasmodium falciparum ATP4 G358S mutant by SYBR green staining based analysis; format: functional, organism-based
[33] = tested on: Plasmodium falciparum; test: Antiplasmodial activity against N-(2,6-difluorophenyl)-2-(6-(5-methyl-1,3,4-oxadiazol-2-yl)-1H-indol-1-yl)acetamide-resistant Plasmodium falciparum Dd2 harboring plasmodium falciparum ATP4 F156L mutant by SYBR green staining based analysis; format: functional, organism-based
[34] = tested on: Plasmodium falciparum; test: Antiplasmodial activity against N-(2,6-difluorophenyl)-2-(6-(5-methyl-1,3,4-oxadiazol-2-yl)-1H-indol-1-yl)acetamide-resistant Plasmodium falciparum Dd2 harboring plasmodium falciparum ATP4 D425E mutant by SYBR green staining based analysis; format: functional, organism-based
[35] = tested on: Plasmodium falciparum; test: Antiplasmodial activity against N-(2,6-difluorophenyl)-2-(6-(5-methyl-1,3,4-oxadiazol-2-yl)-1H-indol-1-yl)acetamide-resistant Plasmodium falciparum Dd2 harbouring ATP4 genome with 2.8 fold CNV by SYBR green staining based analysis; format: functional, organism-based
[36] = tested on: Plasmodium falciparum; test: Antiplasmodial activity against Plasmodium falciparum 3D7 infected in RBC assessed as reduction in nucleotide level at 20 nM incubated for 5 hrs by LC-MS analysis; format: functional, organism-based
[37] = tested on: Plasmodium falciparum; test: Antiplasmodial activity against Plasmodium falciparum 3D7 infected in RBC assessed as reduction in pyrimidine-deoxyribonucleotides level at 20 nM incubated for 5 hrs by LC-MS analysis; format: functional, organism-based
[38] = tested on: Plasmodium falciparum; test: Antiplasmodial activity against Plasmodium falciparum 3D7 infected in RBC assessed as reduction in deoxythymidine triphosphate level at 20 nM incubated for 5 hrs by LC-MS analysis; format: functional, organism-based
[39] = tested on: Plasmodium falciparum; test: Antiplasmodial activity against Plasmodium falciparum 3D7 infected in RBC assessed as reduction in deoxythymidine diphosphate level at 20 nM incubated for 5 hrs by LC-MS analysis; format: functional, organism-based
[40] = tested on: Plasmodium falciparum; test: Antiplasmodial activity against Plasmodium falciparum 3D7 infected in RBC assessed as reduction in deoxycytidine monophosphate level at 20 nM incubated for 5 hrs by LC-MS analysis; format: functional, organism-based
[41] = tested on: Plasmodium falciparum; test: Antiplasmodial activity against Plasmodium falciparum 3D7 infected in RBC assessed as reduction in extracellular parasite growth at 6.7 nM measured for 8 hrs by Giemsa-staining based microscopic analysis; format: functional; design: scale not given: the % may be the effect or the level left
In short: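 Giemsa-stained thin smears were read at 8 h and the percentages of extracellular and intracellular parasites counted, compared with untreated parasites at 0 h.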

[42] = tested on: Plasmodium falciparum; test: Antiplasmodial activity against Plasmodium falciparum 3D7 infected in RBC assessed as reduction in extracellular parasite growth at 0.7 µM measured for 8 hrs by Giemsa-staining based microscopic analysis; design: scale not given: the % may be the effect or the level left

COc1cc(NC(=O)Cn2cc(Cl)c3cc(F)c(-c4cnn(C)c4)cc32)cc(OC)c1OC
EC50 [1]: 13 nM
CC50 [2]: > 40 µM
solubility kinetic [3]: < 2.5 µM
intrinsic clearance (CLint) [4]: < 3.5 µL/min/mg
intrinsic clearance (CLint) [5]: 6.8 µL/min/mg
intrinsic clearance (CLint) [6]: 2.6 uL/min/10^6 cells
logD [7]: 4.8
permeability [8]: 1.5 10^-6 cm/s
permeability [9]: 0.8 10^-6 cm/s
EC50 [10]: 210 nM
EC50 [11]: 250 nM
Activity [12]: 59%
Activity [13]: 83%
Activity [14]: 15.3%
Activity [15]: 55%
Tmax [16]: 5.33 h
Cmax [17]: 700 ng/mL
AUC(0-t) [18]: 8190 ng·h/mL
half-life [19]: 130 min
CL/F [20]: 42 mL/min/kg

C[C@@H]1CC[C@H]2[C@@H](C)C(=O)O[C@@H]3O[C@@]4(C)CC[C@@H]1[C@]32OO4 [ARTEMISININ]
Activity [21]: 2.6%
Activity [22]: 92.4%

Cn1cc(-c2ccc3c(C#N)cn(CC(=O)Nc4ccccc4Cl)c3c2)cn1
EC50 [1]: 240 nM
CC50 [2]: > 40 µM
solubility kinetic [3]: 4.9 µM (≈ 1.91 µg/mL)
intrinsic clearance (CLint) [4]: 62 µL/min/mg
intrinsic clearance (CLint) [6]: 59 uL/min/10^6 cells
logD [7]: 3
IC50 [23]: 150 nM
IC50 [24]: 1100 nM
IC50 [25]: 230 nM and 1100 nM
inhibition [26]: Active

C[C@H]1Cc2c([nH]c3cc(Cl)c(F)cc23)[C@@]2(N1)C(=O)Nc1ccc(Cl)cc12 [CIPARGAMIN]
EC50 [27]: 1 nM
EC50 [28]: < 2 nM
EC50 [29]: < 2 nM
EC50 [30]: 2 nM
EC50 [31]: 4 nM
EC50 [32]: > 0.1 µM
EC50 [33]: 3 nM
EC50 [34]: 2 nM
EC50 [35]: 4 nM
Activity [36]: inactive
Activity [37]: inactive
Activity [38]: inactive
Activity [39]: inactive
Activity [40]: inactive
Activity [41]: ~24%

N#Cc1cc(NC(=O)[C@H]2c3ccccc3C(=O)N(CC(F)(F)F)[C@@H]2c2cccnc2)ccc1F [SJ-733]
EC50 [27]: 61 nM
EC50 [28]: 579 nM
EC50 [29]: 537 nM
EC50 [30]: 533 nM
EC50 [31]: 95 nM
EC50 [32]: > 10 µM
Activity [42]: ~24%
